Results published in ChEMBL document CHEMBL3868627, “Radical scavenging and antibacterial activity of caffemides against gram positive, gram negative and clinical drug resistance bacteria” (Bioorg Med Chem Lett, 2016).

What was measured:
Type in all cases: functional
[1] = test system: Mycolicibacterium smegmatis; assay: Antibacterial activity against Mycobacterium smegmatis MC2 155 ATCC 700084 measured after 72 hrs by serial dilution method
[2] = test system: Mycolicibacterium smegmatis; assay: Bactericidal activity against Mycobacterium smegmatis MC2 155 ATCC 700084 at 50 ug/ml measured after 24 hrs by serial dilution method relative to control
Procedure, shortened: (§1)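 Bacteria were exposed to test compound over a range of µg/ml concentrations. Viable bacteria were counted by colony forming unit (CFU) assay at set time points (6 h and 24 h for M. smegmatis and S. aureus strains), and untreated bacteria served as the control. Percentage of population killed was calculated relative to the untreated control. Values are means ± S.D of three independent trials.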

Pseudomonas aeruginosa [3] = assay: Bactericidal activity against Pseudomonas aeruginosa PAO1 ATCC 15692 at >300 ug/ml measured after 1 and 3 hrs by serial dilution method relative to control
Staphylococcus aureus [4] = assay: Bactericidal activity against methicillin-resistant Staphylococcus aureus ATCC 43300 at 50 ug/ml measured after 6 hrs by serial dilution method relative to control; procedure, shortened: as §1
Staphylococcus aureus [5] = assay: Bactericidal activity against methicillin-resistant Staphylococcus aureus ATCC 43300 at 50 ug/ml measured after 24 hrs by serial dilution method relative to control; procedure, shortened: as §1
[6] = test system: Mycolicibacterium smegmatis; assay: Antibacterial activity against Mycobacterium smegmatis MC2 155 ATCC 700084 assessed as colony forming units at 10 ug/ml measured after 6 hrs by serial dilution method (reference value: 70 +/- 1.73 10^3CFU); procedure, shortened: as §1
[7] = test system: Mycolicibacterium smegmatis; assay: Antibacterial activity against Mycobacterium smegmatis MC2 155 ATCC 700084 assessed as colony forming units at 200 ug/ml measured after 6 hrs by serial dilution method (reference value: 70 +/- 1.73 10^3CFU); procedure, shortened: as §1
[8] = test system: Mycolicibacterium smegmatis; assay: Antibacterial activity against Mycobacterium smegmatis MC2 155 ATCC 700084 assessed as colony forming units at 300 ug/ml measured after 6 hrs by serial dilution method (reference value: 70 +/- 1.73 10^3CFU); procedure, shortened: as §1
[9] = test system: Mycolicibacterium smegmatis; assay: Antibacterial activity against Mycobacterium smegmatis MC2 155 ATCC 700084 assessed as colony forming units at 1 ug/ml measured after 24 hrs by serial dilution method (reference value: 84 +/- 4.35 10^3CFU); procedure, shortened: as §1
[10] = test system: Mycolicibacterium smegmatis; assay: Antibacterial activity against Mycobacterium smegmatis MC2 155 ATCC 700084 assessed as colony forming units at 10 ug/ml measured after 24 hrs by serial dilution method (reference value: 84 +/- 4.35 10^3CFU); procedure, shortened: as §1
[11] = test system: Mycolicibacterium smegmatis; assay: Antibacterial activity against Mycobacterium smegmatis MC2 155 ATCC 700084 assessed as colony forming units at 50 ug/ml measured after 24 hrs by serial dilution method (reference value: 84 +/- 4.35 10^3CFU); procedure, shortened: as §1
[12] = test system: Mycolicibacterium smegmatis; assay: Antibacterial activity against Mycobacterium smegmatis MC2 155 ATCC 700084 assessed as colony forming units at 100 ug/ml measured after 24 hrs by serial dilution method (reference value: 84 +/- 4.35 10^3CFU); procedure, shortened: as §1
[13] = test system: Mycolicibacterium smegmatis; assay: Antibacterial activity against Mycobacterium smegmatis MC2 155 ATCC 700084 assessed as colony forming units at 200 ug/ml measured after 24 hrs by serial dilution method (reference value: 84 +/- 4.35 10^3CFU); procedure, shortened: as §1
[14] = test system: Mycolicibacterium smegmatis; assay: Antibacterial activity against Mycobacterium smegmatis MC2 155 ATCC 700084 assessed as colony forming units at 500 ug/ml measured after 24 hrs by serial dilution method (reference value: 84 +/- 4.35 10^3CFU); procedure, shortened: as §1
Pseudomonas aeruginosa [15] = assay: Antibacterial activity against Pseudomonas aeruginosa PAO1 ATCC 15692 assessed as colony forming units at 50 ug/ml measured after 1 hr by serial dilution method (reference value: 85.33 +/- 4.04 10^8CFU)
Pseudomonas aeruginosa [16] = assay: Antibacterial activity against Pseudomonas aeruginosa PAO1 ATCC 15692 assessed as colony forming units at 100 ug/ml measured after 1 hr by serial dilution method (reference value: 85.33 +/- 4.04 10^8CFU)
Pseudomonas aeruginosa [17] = assay: Antibacterial activity against Pseudomonas aeruginosa PAO1 ATCC 15692 assessed as colony forming units at 500 ug/ml measured after 1 hr by serial dilution method (reference value: 85.33 +/- 4.04 10^8CFU)
Pseudomonas aeruginosa [18] = assay: Antibacterial activity against Pseudomonas aeruginosa PAO1 ATCC 15692 assessed as colony forming units at 10 ug/ml measured after 3 hr by serial dilution method (reference value: 141.66 +/- 7.5 10^8CFU)
Pseudomonas aeruginosa [19] = assay: Antibacterial activity against Pseudomonas aeruginosa PAO1 ATCC 15692 assessed as colony forming units at 200 ug/ml measured after 3 hr by serial dilution method (reference value: 141.66 +/- 7.5 10^8CFU)
Staphylococcus aureus [20] = assay: Antibacterial activity against Staphylococcus aureus ATCC 25923 assessed as colony forming units at 1 ug/ml measured after 6 hrs by serial dilution method (reference value: 65.66 +/- 3.51 10^6CFU)
Staphylococcus aureus [21] = assay: Antibacterial activity against Staphylococcus aureus ATCC 25923 assessed as colony forming units at 200 ug/ml measured after 6 hrs by serial dilution method (reference value: 65.66 +/- 3.51 10^6CFU)
Staphylococcus aureus [22] = assay: Antibacterial activity against Staphylococcus aureus ATCC 25923 assessed as colony forming units at 300 ug/ml measured after 6 hrs by serial dilution method (reference value: 65.66 +/- 3.51 10^6CFU); procedure, shortened: as §1
Staphylococcus aureus [23] = assay: Antibacterial activity against Staphylococcus aureus ATCC 25923 assessed as colony forming units at 500 ug/ml measured after 6 hrs by serial dilution method (reference value: 65.66 +/- 3.51 10^6CFU); procedure, shortened: as §1
Staphylococcus aureus [24] = assay: Antibacterial activity against Staphylococcus aureus ATCC 25923 assessed as colony forming units at 300 ug/ml measured after 24 hrs by serial dilution method (reference value: 77.66 +/- 5.13 10^6CFU)
Staphylococcus aureus [25] = assay: Antibacterial activity against methicillin-resistant Staphylococcus aureus ATCC 43300 assessed as colony forming units at 1 ug/ml measured after 6 hrs by serial dilution method (reference value: 64.33 +/- 3.51 10^6CFU); procedure, shortened: as §1
Staphylococcus aureus [26] = assay: Antibacterial activity against methicillin-resistant Staphylococcus aureus ATCC 43300 assessed as colony forming units at 10 ug/ml measured after 6 hrs by serial dilution method (reference value: 64.33 +/- 3.51 10^6CFU); procedure, shortened: as §1
Staphylococcus aureus [27] = assay: Antibacterial activity against methicillin-resistant Staphylococcus aureus ATCC 43300 assessed as colony forming units at 100 ug/ml measured after 6 hrs by serial dilution method (reference value: 64.33 +/- 3.51 10^6CFU); procedure, shortened: as §1
Staphylococcus aureus [28] = assay: Antibacterial activity against methicillin-resistant Staphylococcus aureus ATCC 43300 assessed as colony forming units at 1 ug/ml measured after 24 hrs by serial dilution method (reference value: 74 +/- 2 10^6CFU); procedure, shortened: as §1
Staphylococcus aureus [29] = assay: Antibacterial activity against methicillin-resistant Staphylococcus aureus ATCC 43300 assessed as colony forming units at 10 ug/ml measured after 24 hrs by serial dilution method (reference value: 74 +/- 2 10^6CFU); procedure, shortened: as §1

O=C(/C=C/c1ccc(O)c(O)c1)Nc1ccccc1Nc1ccccc1
Activity [1]: Dose-dependent effect | Activity [2]: 78.1% | Activity (Pseudomonas aeruginosa [3]): 100% | Activity (Staphylococcus aureus [4]): 52.8% | Activity (Staphylococcus aureus [5]): 61.2% | Activity [6]: 38.33 ×10³ CFU | Activity [7]: 15 ×10³ CFU | Activity [8]: 0 ×10³ CFU | Activity [9]: 54 ×10³ CFU | Activity [10]: 35.33 ×10³ CFU | Activity [11]: 18.33 ×10³ CFU | Activity [12]: 8 ×10³ CFU | Activity [13]: 0 ×10³ CFU | Activity [14]: 0 ×10³ CFU | Activity (Pseudomonas aeruginosa [15]): 35 ×10⁸ CFU | Activity (Pseudomonas aeruginosa [16]): 22.33 ×10⁸ CFU | Activity (Pseudomonas aeruginosa [17]): 0 ×10⁸ CFU | Activity (Pseudomonas aeruginosa [18]): 91.66 ×10⁸ CFU | Activity (Pseudomonas aeruginosa [19]): 21.33 ×10⁸ CFU | Activity (Staphylococcus aureus [20]): 42 ×10⁶ CFU | Activity (Staphylococcus aureus [21]): 0 ×10⁶ CFU | Activity (Staphylococcus aureus [22]): 0 ×10⁶ CFU | Activity (Staphylococcus aureus [23]): 0 ×10⁶ CFU | Activity (Staphylococcus aureus [24]): 0 ×10⁶ CFU | Activity (Staphylococcus aureus [25]): 58 ×10⁶ CFU | Activity (Staphylococcus aureus [26]): 48 ×10⁶ CFU | Activity (Staphylococcus aureus [27]): 24.33 ×10⁶ CFU | Activity (Staphylococcus aureus [28]): 60 ×10⁶ CFU | Activity (Staphylococcus aureus [29]): 41.66 ×10⁶ CFU

Cc1ccc(O)c(NC(=O)/C=C/c2ccc(O)c(O)c2)c1
Activity [1]: Dose-dependent effect | Activity [2]: 45.6% | Activity (Pseudomonas aeruginosa [3]): 100% | Activity (Staphylococcus aureus [4]): 57.5% | Activity (Staphylococcus aureus [5]): 64.8% | Activity [6]: 42.66 ×10³ CFU | Activity [7]: 6.33 ×10³ CFU | Activity [8]: 0 ×10³ CFU | Activity [9]: 62.66 ×10³ CFU | Activity [10]: 58 ×10³ CFU | Activity [11]: 45.66 ×10³ CFU | Activity [12]: 36.33 ×10³ CFU | Activity [13]: 15 ×10³ CFU | Activity [14]: 0 ×10³ CFU | Activity (Pseudomonas aeruginosa [15]): 43 ×10⁸ CFU | Activity (Pseudomonas aeruginosa [16]): 23.33 ×10⁸ CFU | Activity (Pseudomonas aeruginosa [17]): 0 ×10⁸ CFU | Activity (Pseudomonas aeruginosa [18]): 112 ×10⁸ CFU | Activity (Pseudomonas aeruginosa [19]): 38.33 ×10⁸ CFU | Activity (Staphylococcus aureus [20]): 26.33 ×10⁶ CFU | Activity (Staphylococcus aureus [21]): 4.66 ×10⁶ CFU | Activity (Staphylococcus aureus [22]): 0 ×10⁶ CFU | Activity (Staphylococcus aureus [23]): 0 ×10⁶ CFU | Activity (Staphylococcus aureus [24]): 0 ×10⁶ CFU | Activity (Staphylococcus aureus [25]): 61 ×10⁶ CFU | Activity (Staphylococcus aureus [26]): 44.66 ×10⁶ CFU | Activity (Staphylococcus aureus [27]): 20.33 ×10⁶ CFU | Activity (Staphylococcus aureus [28]): 54.33 ×10⁶ CFU | Activity (Staphylococcus aureus [29]): 41.33 ×10⁶ CFU
